Assay results of several laboratories.
Target: Serine/threonine-protein kinase PAK 4 (PAK4, Homo sapiens, UniProt O96013)

SMILES	observed	action	technique	concentration	measurement	value
Cc1ccc(C(=O)Nc2ccc(CN3CCN(C)CC3)c(C(F)(F)F)c2)cc1C#Cc1cnc2cccnn12	enzyme activity	inhibitor	–	23.5 nM	remaining activity	91%
Cc1c(NC(=O)c2cc(C(N)=O)nc3cc(F)ccc23)c(C(F)(F)F)nn1Cc1ccc(C(C)(C)C)cc1	cell-free assay	–	competition with immobilised ligand	1 µM	remaining binding	100%
CNC(=O)c1cc(Oc2ccc(NC(=O)Nc3ccc(Cl)c(C(F)(F)F)c3)cc2)ccn1	enzyme activity	inhibitor	–	10 µM	inhibition	-9%
CCN(CC)c1ccc(C2=NNC(=O)CC2C)cc1[N+](=O)[O-] (stereo not shown)	enzyme activity	inhibitor	–	10 µM	remaining activity	98%
Nc1nc(Nc2ccccc2)sc1C(=O)c1c(F)cccc1F	enzyme activity	inhibitor	–	10 µM	remaining activity	47%
C=CC(=O)Nc1cc(Nc2nccc(Nc3cc(Cl)c(F)cc3C(C)(C)O)n2)c(OC)cc1N1CC[C@@H](N(C)C)C1	enzyme activity	inhibitor	–	1 µM	inhibition	5%
COc1cccc(CNC(=O)c2nc3scc(COCc4ccc(C(=O)O)cc4)c3c(=O)[nH]2)c1	cell-free assay	–	competition with immobilised ligand	1 µM	remaining binding	100%
Oc1ccc(-c2nc(-c3ccncc3)c(-c3ccc(F)cc3)[nH]2)cc1	cell-free assay	–	–	0.5 µM	remaining signal	98.6%
Cc1ccc(Nc2nccc(N(C)c3ccc4c(C)n(C)nc4c3)n2)cc1S(N)(=O)=O	enzyme activity	inhibitor	–	0.3 µM	inhibition	-17%
Cc1[nH]c(/C=C2\C(=O)Nc3ccc(F)cc32)c(C)c1C(=O)N[C@H]1CCN(C(=O)N(C)C)C1	enzyme activity	inhibitor	–	1 µM	remaining activity	105%
Oc1cccc(-c2nc(N3CCOCC3)c3oc4ncccc4c3n2)c1	enzyme activity	inhibitor	–	10 µM	remaining activity	70%
COc1cc2ncnc(Nc3ccc(F)c(Cl)c3)c2cc1OCCCN1CCOCC1	cell-free assay	–	–	0.5 µM	remaining signal	90.2%
CCCS(=O)(=O)Nc1ccc(F)c(C(=O)c2c[nH]c3ncc(-c4ccc(Cl)cc4)cc23)c1F	enzyme activity	inhibitor	–	1 µM	inhibition	< 10%
FC(F)(F)Oc1cccc(-c2cnc3ccc(-c4ccncc4)nn23)c1	enzyme activity	inhibitor	radiometric	5 µM	activity vs control	64%
Cn1c(=O)n(-c2ccc(C(C)(C)C#N)cc2)c2c3cc(-c4cnc5ccccc5c4)ccc3ncc21	enzyme activity	inhibitor	–	10 µM	remaining activity	87%
CC(C)(C)c1nc(-c2cccc(NS(=O)(=O)c3c(F)cccc3F)c2F)c(-c2ccnc(N)n2)s1	enzyme activity	inhibitor	radiometric	1 µM	remaining activity	68%
O=C1NC(=O)c2cc(Nc3ccc(F)cc3)c(Nc3ccc(F)cc3)cc21	cell-free assay	–	–	0.5 µM	remaining signal	95.1%

SMILES	observed	action	technique	concentration	measurement	value
CC(C)(O)[C@H]1CC[C@H](Nc2ccc3ncc(-c4cccc(C(F)(F)F)c4)n3n2)CC1	enzyme activity	inhibitor	–	1 µM	remaining activity	98%
COc1cc(-c2cc(-c3ccc(N4CCNCC4)cc3)cnc2C)cc(OC)c1OC	enzyme activity	inhibitor	–	1 µM	inhibition	4%
CN(c1ccnc(CNc2nc(Nc3ccc4c(c3)CC(=O)N4)ncc2C(F)(F)F)n1)S(C)(=O)=O	cell-free assay	–	competition with immobilised ligand	1 µM	remaining binding	52%
CN(c1ncccc1CNc1nc(Nc2ccc3c(c2)CC(=O)N3)ncc1C(F)(F)F)S(C)(=O)=O	enzyme activity	inhibitor	–	1 µM	inhibition	88.5%
CCc1ccccc1C(=O)Nc1n[nH]c2c(C)c(F)c(C3C(C#N)=C(C)N(C)C(C)=C3C#N)cc12	cell-free assay	–	competition with immobilised ligand	1 µM	remaining binding	100%
CCN(CC)CCNC(=O)c1c(C)[nH]c(/C=C2\C(=O)Nc3ccc(F)cc32)c1C	enzyme activity	inhibitor	–	10 µM	inhibition	55%
O=C(Nc1cnn(-c2csc(C(=O)NC3COC3)c2)c1)Nc1c(F)cccc1Cl	enzyme activity	inhibitor	–	5 µM	remaining activity	107%
CCN(CC)CCNC(=O)c1c(C)[nH]c(/C=C2\C(=O)Nc3ccc(F)cc32)c1C	enzyme activity	inhibitor	–	1 µM	remaining activity	82%
CS(=O)(=O)Nc1cccc(-c2csc(NC(=O)CSc3nc4nccnc4c(=O)n3CCc3ccccc3)n2)c1	enzyme activity	inhibitor	–	10 µM	inhibition	4%
c1ccc(N2CCN(Cc3nc4ccccc4[nH]3)CC2)nc1	cell-free assay	–	competition with immobilised ligand	1 µM	remaining binding	93%
COc1cc(Nc2cnc(C#N)c(O[C@H](C)CN(C)C)n2)ncc1-c1cnn(C)c1	enzyme activity	inhibitor	radiometric	1 µM	remaining activity	87%
CSc1cccnc1N1CCN(Cc2nc3ccccc3[nH]2)CC1	cell-free assay	–	competition with immobilised ligand	1 µM	remaining binding	100%
Cc1cnc(NC2CCOCC2)nc1-n1cnc(C(=O)NC(CN)c2cc(F)cc(Cl)c2)c1 (stereo not shown)	enzyme activity	inhibitor	radiometric	1 µM	remaining activity	96%
O=C1NC(c2ccccn2)Sc2ccccc21 (stereo not shown)	cell-free assay	–	competition with immobilised ligand	1 µM	remaining binding	84%
COc1cc2c(N3CCN(C(=O)Nc4ccc(OC(C)C)cc4)CC3)ncnc2cc1OCCCN1CCCCC1	cell-free assay	–	–	0.5 µM	remaining signal	103%
CC1=C(C#N)C(c2ccc3c(c2)c(NC(=O)c2ccccc2C)nn3C)C(C#N)=C(C)N1	cell-free assay	–	competition with immobilised ligand	1 µM	remaining binding	100%
Cc1ccc(NC(=O)c2ccc(C)c(C(F)(F)F)c2)cc1C#Cc1nn(C2CCC(O)CC2)c2ncnc(N)c12 (stereo not shown)	cell-free assay	–	–	10 µM	remaining signal	88%
